This is an account of results in ChEMBL document CHEMBL4321819, “Simple Structural Modifications Converting a Bona fide MDM2 PROTAC Degrader into a Molecular Glue Molecule: A Cautionary Tale in the Design of PROTAC Degraders” (J Med Chem, 2019).

Experiment [1] addresses E3 ubiquitin-protein ligase Mdm2 (Homo sapiens, UniProt Q00987). As to the kind of experiment: Displacement of PMDM6-F fluorescent probe from human recombinant His-tagged MDM2 (1 to 118 residues) after 15 mins by fluorescence polarization assay. The gist of the method:
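Recombinant human His-tagged MDM2 (residues 1–118) with a FAM-labelled p53-based peptide as fluorescent probe; competitive fluorescence-polarization binding. Mean ± standard error from at least three independent experiments.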

Experiment [2] concerns MDA-MB-231. The experiment in a line: Antiproliferative activity against human MDA-MB-231 cells assessed as cell growth inhibition after 4 days in presence of control siRNA for 3 days followed by compound treatment by WST-8 assay. The experiment is classed as functional, cell-based. In general terms: Tetrazolium assays rely on reduction of a dye to a coloured formazan, in cell work by metabolically active cells.

Experiment [3] concerns MDA-MB-231. The experiment in a line: Antiproliferative activity against human MDA-MB-231 cells transfected with CRBN siRNA LQ-021086-11-0002 assessed as cell growth inhibition after 4 days by WST-8 assay. The experiment is classed as functional, cell-based. Conditions: MDA-MB-231, 96 h. In outline: (§1)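 MDA-MB-231 or MDA-MB-468 cells transfected for 2 days using Lipofectamine RNAiMAX with MDM2 siRNA, one of two CRBN siRNAs, or non-targeting control siRNA. Compound then added and growth read by WST-8 at 450 nm.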

For experiment [4], the system named is MDA-MB-231. As to the kind of experiment: Antiproliferative activity against human MDA-MB-231 cells transfected with CRBN siRNA LQ-021086-10-0002 assessed as cell growth inhibition after 4 days by WST-8 assay. As to conditions: MDA-MB-231, 72 h, in the assay text read “after 3 days” for “after 4 days”. In kind it is functional, cell-based. In outline:
as §1

Experiment [5] has as its system MDA-MB-468. The experiment in a line: Antiproliferative activity against human MDA-MB-468 cells transfected with CRBN siRNA LQ-021086-11-0002 assessed as cell growth inhibition after 4 days by WST-8 assay. The experiment is classed as functional, cell-based. As to conditions: MDA-MB-468, 96 h. The gist of the method:
as §1

The subject of experiment [6] is MDA-MB-468. The experiment in a line: Antiproliferative activity against human MDA-MB-468 cells assessed as cell growth inhibition after 4 days in presence of control siRNA for 3 days followed by compound treatment by WST-8 assay. The experiment is classed as functional, cell-based.
The subject of experiment [7] is MDA-MB-468. As to the kind of experiment: Antiproliferative activity against human MDA-MB-468 cells transfected with CRBN siRNA LQ-021086-10-0002 assessed as cell growth inhibition after 4 days by WST-8 assay. The experiment is classed as functional, cell-based. Conditions: MDA-MB-468, 96 h. The gist of the method:
as §1

In experiment [8] the target is T1, Protein cereblon/Eukaryotic peptide chain release factor GTP-binding subunit ERF3A/DNA damage-binding protein 1/Cullin-4A (Homo sapiens) (UniProt Q96SW2+Q16531+Q13619+P15170). The experiment in a line: Protac activity at GSPT1/CUL4/DDB1/CRBN in human RS4:11 cells expressing wild type p53 assessed as decrease in GSPT1 protein level at 1 to 3 uM after 24 hrs by Western blot analysis. The experiment is classed as cell-based. The gist of the method: (§2)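 RS4;11 (wild-type p53) or RS4;11/IRMI-2 (MDM2 inhibitor-resistant derivative, mutant p53) cells kept in RPMI 1640 with 10% FBS at 37 °C, 5% CO₂. 2×10^6 cells/well treated at the indicated concentrations and times, then lysed in ice-cold lysis buffer with protease inhibitor. GSPT1 detected by Western blot with a specific antibody.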
T1 sequence (P15170 whole entry, looked up): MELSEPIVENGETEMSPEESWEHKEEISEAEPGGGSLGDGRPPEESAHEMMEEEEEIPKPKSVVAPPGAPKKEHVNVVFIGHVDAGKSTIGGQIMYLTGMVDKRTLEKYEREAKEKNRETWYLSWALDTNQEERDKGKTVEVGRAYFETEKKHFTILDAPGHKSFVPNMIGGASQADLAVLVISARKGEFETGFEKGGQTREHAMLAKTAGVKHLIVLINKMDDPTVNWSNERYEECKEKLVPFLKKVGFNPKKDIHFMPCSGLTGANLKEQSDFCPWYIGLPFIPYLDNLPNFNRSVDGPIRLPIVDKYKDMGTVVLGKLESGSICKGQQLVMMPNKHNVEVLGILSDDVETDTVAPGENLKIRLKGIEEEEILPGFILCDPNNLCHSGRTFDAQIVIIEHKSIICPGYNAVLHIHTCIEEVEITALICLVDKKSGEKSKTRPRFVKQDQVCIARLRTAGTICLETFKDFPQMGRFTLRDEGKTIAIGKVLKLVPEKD
T1 sequence (Q13619 whole entry, looked up): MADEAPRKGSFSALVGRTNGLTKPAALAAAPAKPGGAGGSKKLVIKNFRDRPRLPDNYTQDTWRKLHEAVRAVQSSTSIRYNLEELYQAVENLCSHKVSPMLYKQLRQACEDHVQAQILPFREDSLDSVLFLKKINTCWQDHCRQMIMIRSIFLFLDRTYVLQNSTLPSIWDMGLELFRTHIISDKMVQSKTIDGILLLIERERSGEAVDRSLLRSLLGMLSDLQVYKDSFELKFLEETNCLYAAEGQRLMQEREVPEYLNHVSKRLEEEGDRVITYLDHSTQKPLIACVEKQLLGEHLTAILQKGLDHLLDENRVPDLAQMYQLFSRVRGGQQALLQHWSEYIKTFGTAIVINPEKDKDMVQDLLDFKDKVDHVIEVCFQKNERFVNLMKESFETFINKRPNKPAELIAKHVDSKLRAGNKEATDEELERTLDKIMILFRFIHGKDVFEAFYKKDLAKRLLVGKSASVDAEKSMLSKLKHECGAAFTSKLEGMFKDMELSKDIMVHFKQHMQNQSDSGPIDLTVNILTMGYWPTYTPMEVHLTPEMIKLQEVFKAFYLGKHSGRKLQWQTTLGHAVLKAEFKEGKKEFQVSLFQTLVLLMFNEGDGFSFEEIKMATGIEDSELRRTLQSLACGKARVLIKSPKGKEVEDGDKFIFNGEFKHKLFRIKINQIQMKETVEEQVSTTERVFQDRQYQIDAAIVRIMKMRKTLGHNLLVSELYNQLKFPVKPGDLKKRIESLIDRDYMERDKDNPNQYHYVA
T1 sequence (Q16531 whole entry, looked up): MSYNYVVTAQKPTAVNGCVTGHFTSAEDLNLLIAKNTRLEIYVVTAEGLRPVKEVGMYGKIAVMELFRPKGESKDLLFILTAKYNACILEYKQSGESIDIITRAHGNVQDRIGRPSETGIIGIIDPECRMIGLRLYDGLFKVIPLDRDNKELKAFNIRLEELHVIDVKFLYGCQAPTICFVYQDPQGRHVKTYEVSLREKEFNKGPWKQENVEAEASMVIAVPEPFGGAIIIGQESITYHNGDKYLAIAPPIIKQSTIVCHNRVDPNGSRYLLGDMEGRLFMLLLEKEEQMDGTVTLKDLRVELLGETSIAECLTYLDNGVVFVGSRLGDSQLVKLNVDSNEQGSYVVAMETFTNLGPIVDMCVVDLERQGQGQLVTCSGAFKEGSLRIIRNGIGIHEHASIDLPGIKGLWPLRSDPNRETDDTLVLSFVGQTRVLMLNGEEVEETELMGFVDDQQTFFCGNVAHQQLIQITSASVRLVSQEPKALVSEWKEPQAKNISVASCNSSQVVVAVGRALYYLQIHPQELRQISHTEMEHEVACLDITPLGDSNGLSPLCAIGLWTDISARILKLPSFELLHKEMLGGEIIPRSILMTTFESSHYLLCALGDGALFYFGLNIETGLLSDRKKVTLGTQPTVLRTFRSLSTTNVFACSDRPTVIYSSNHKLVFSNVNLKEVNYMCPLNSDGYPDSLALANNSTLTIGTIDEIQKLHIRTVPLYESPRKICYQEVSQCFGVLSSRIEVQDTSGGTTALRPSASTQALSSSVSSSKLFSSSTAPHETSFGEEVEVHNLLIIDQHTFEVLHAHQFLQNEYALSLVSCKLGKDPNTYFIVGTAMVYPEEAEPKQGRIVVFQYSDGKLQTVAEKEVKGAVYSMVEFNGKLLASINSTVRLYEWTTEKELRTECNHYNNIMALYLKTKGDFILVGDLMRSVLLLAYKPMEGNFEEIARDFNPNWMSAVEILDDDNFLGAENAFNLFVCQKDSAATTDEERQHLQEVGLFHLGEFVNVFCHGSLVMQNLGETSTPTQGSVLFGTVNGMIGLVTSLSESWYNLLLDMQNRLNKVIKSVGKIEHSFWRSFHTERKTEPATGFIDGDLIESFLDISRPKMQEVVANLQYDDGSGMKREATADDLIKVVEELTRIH
T1 sequence (Q96SW2 whole entry, looked up): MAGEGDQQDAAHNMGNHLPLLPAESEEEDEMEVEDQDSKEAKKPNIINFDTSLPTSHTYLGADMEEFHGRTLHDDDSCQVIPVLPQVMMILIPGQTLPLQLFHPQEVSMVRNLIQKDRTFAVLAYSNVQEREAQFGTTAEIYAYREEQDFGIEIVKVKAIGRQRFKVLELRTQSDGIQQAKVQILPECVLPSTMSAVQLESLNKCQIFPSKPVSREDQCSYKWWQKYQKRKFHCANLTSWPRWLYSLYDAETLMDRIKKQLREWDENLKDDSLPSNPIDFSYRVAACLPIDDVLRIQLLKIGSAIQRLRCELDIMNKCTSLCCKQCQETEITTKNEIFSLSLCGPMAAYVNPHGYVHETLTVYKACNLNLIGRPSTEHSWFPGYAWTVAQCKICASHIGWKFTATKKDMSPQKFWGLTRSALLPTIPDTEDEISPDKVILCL
For orientation: Immunoblotting shows a protein as a band on a membrane.

The test system of experiment [9] is RS4-11. The experiment in a line: Antiproliferative activity against human RS4:11 cells expressing wild type p53 assessed as cell growth inhibition after 4 days by WST-8 assay. The experiment is classed as functional, cell-based. Conditions: RS4-11, 96 h. The gist of the method: (§3)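 Leukemia cells seeded at 10000–20000 cells/well, breast cancer lines at 5000–10000 cells/well. Serially diluted compound added, then 4 days at 37 °C, 5% CO2. Growth read with WST-8 reagent after at least 1 h, absorbance at 450 nm. RS4;11, MOLM-13 and breast lines were grown in RPMI 1640; MV-4-11 and HL-60 in IMDM; all with 10% FBS. Mean ± SE, at least three independent experiments.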

A short description of experiment [10]: Antiproliferative activity against human RS4:11/IRMI-2 cells harboring p53 hotspot mutation Y236H/R249G assessed as cell growth inhibition after 4 days by WST-8 assay. As to conditions: RS4-11, 96 h. The experiment is classed as functional, cell-based. The gist of the method:
as §3

The target of experiment [11] is T1, Protein cereblon/Eukaryotic peptide chain release factor GTP-binding subunit ERF3A/DNA damage-binding protein 1/Cullin-4A (Homo sapiens). As to the kind of experiment: Protac activity at GSPT1/CUL4/DDB1/CRBN in human RS4:11/IRMI-2 cells harboring p53 hotspot mutation Y236H/R249G assessed as decrease in GSPT1 protein level at 1 to 3 uM after 24 hrs by Western blot analysis. In kind it is cell-based. The gist of the method: as §2

The target of experiment [12] is Eukaryotic peptide chain release factor GTP-binding subunit ERF3A (Homo sapiens, UniProt P15170). As to the kind of experiment: Induction of GSPT1 degradation in human RS4:11 cells measured after 24 hrs by Western blot analysis. The experiment is classed as cell-based.
Chain of Eukaryotic peptide chain release factor GTP-binding subunit ERF3A (P15170 whole entry): as the sequence (P15170 whole entry, looked up) above
The test system of experiment [13] is RS4-11. As to the kind of experiment: Antiproliferative activity against human RS4:11 cells expressing wild type p53 assessed as cell growth inhibition without interaction with cereblon after 4 days by WST-8 assay. The experiment is classed as functional, cell-based. As to conditions: RS4-11, 96 h. In outline:
as §3

Experiment [14] is described as follows: Antiproliferative activity against human RS4:11/IRMI-2 cells harboring p53 hotspot mutation Y236H/R249G assessed as cell growth inhibition without interaction with cereblon after 4 days by WST-8 assay. In kind it is functional, cell-based. As to conditions: RS4-11, 96 h. In outline:
as §3

Experiment [15] deals with MDA-MB-231. As to the kind of experiment: Antiproliferative activity against human MDA-MB-231 cells harboring mutant p53 assessed as cell growth inhibition without interaction with cereblon after 4 days by WST-8 assay. As to conditions: MDA-MB-231, 96 h. The experiment is classed as functional, cell-based.
The subject of experiment [16] is MDA-MB-468. The experiment in a line: Antiproliferative activity against human MDA-MB-468 cells harboring mutant p53 assessed as cell growth inhibition without interaction with cereblon after 4 days by WST-8 assay. The experiment is classed as functional, cell-based. As to conditions: MDA-MB-468, 96 h.
Experiment [17] concerns RS4-11. The experiment in a line: Antiproliferative activity against human RS4:11 cells expressing wild type p53 assessed as MDM2-independent cell growth inhibition after 4 days by WST-8 assay. In kind it is functional, cell-based. Conditions: RS4-11, 96 h. The gist of the method: as §3
Experiment [18] can be described thus: Antiproliferative activity against human RS4:11/IRMI-2 cells harboring p53 hotspot mutation Y236H/R249G assessed as MDM2-independent cell growth inhibition after 4 days by WST-8 assay. As to conditions: RS4-11, 96 h. In kind it is functional, cell-based. In outline: as §3
Experiment [19] deals with T1, Protein cereblon/Eukaryotic peptide chain release factor GTP-binding subunit ERF3A/DNA damage-binding protein 1/Cullin-4A (Homo sapiens). As to the kind of experiment: Protac activity at GSPT1/CUL4/DDB1/CRBN in human RS4:11/IRMI-2 cells harboring p53 hotspot mutation Y236H/R249G assessed as decrease in GSPT1 protein level after 2 hrs by Western blot analysis. The experiment is classed as cell-based. In outline:
as §2

Experiment [20] has the same target. The experiment in a line: Protac activity at GSPT1/CUL4/DDB1/CRBN in human RS4:11 cells expressing wild type p53 assessed as decrease in GSPT1 protein level after 2 hrs by Western blot analysis. The experiment is classed as cell-based. In outline:
as §2

The source made the active and inactive calls. The rule behind the calls is not given here. Some results are limits rather than exact numbers.

Chain of E3 ubiquitin-protein ligase Mdm2 (Q00987 whole entry, the tested form may be a part): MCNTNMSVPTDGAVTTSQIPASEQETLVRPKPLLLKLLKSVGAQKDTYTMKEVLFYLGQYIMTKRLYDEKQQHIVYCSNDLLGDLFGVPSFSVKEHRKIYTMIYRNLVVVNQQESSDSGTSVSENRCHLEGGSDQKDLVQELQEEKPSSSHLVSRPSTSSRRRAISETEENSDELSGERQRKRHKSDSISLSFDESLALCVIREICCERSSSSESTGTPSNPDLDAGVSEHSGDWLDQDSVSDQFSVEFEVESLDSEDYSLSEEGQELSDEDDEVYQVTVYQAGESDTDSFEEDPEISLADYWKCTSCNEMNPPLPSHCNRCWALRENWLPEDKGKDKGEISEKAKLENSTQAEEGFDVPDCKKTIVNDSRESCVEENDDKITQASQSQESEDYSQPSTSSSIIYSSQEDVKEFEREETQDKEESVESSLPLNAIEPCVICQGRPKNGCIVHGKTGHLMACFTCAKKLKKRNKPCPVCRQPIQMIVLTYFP

Turning to `O=C(O)c1ccc(NC(=O)[C@@H]2NC3(CCCCC3)[C@@]3(C(=O)Nc4cc(Cl)ccc43)[C@H]2c2cccc(Cl)c2F)cc1`, the IC50 (as a rule, the midpoint of a concentration-inhibition curve) in [1] is 0.0095 µM; in [2], more than 3 µM; in [3], more than 3 µM; in experiment [4], more than 3 µM; in [5], more than 3 µM; in experiment [6] it was more than 3 µM. Moreover, the IC50 in experiment [7] was more than 3 µM.

For the molecule `O=C1CCC(N2Cc3c(NC(=O)[C@@H]4NC5(CCCCC5)[C@@]5(C(=O)Nc6cc(Cl)ccc65)[C@H]4c4cccc(Cl)c4F)cccc3C2=O)C(=O)N1` (stereo partly specified), the result in experiment [8] and in experiment [11] was Active. The figures for the half-inhibitory concentration (IC50) in [9] and in experiment [10] were 0.76 µM and 2.58 µM, respectively. For the same molecule, half-maximal degradation in experiment [12] (DC50) was put at 2.3 µM.

`CN1C(=O)CCC(N2Cc3c(CCCCCNC(=O)[C@@H]4NC5(CCCCC5)[C@@]5(C(=O)Nc6cc(Cl)ccc65)[C@H]4c4cccc(Cl)c4F)cccc3C2=O)C1=O` (stereo partly specified): the IC50 in experiment [13] was 2.49 µM; in experiment [14], 6.85 µM; in experiment [15] it was more than 10 µM; in [16] it was more than 10 µM.

For the molecule `O=C1CCC(N2Cc3c(CCCCCNC(=O)[C@@H]4NC5(CCCCC5)[C@@]5(C(=O)Nc6cc(Cl)ccc65)[C@H]4c4ccccc4)cccc3C2=O)C(=O)N1` (stereo partly specified), the IC50 in [1] is more than 20 µM; in experiment [17], 0.0225 µM; in experiment [18], 0.0224 µM.

`O=C1CCC(N2Cc3c(CCCCCNC(=O)[C@@H]4NC5(CCCCC5)[C@@]5(C(=O)Nc6ccccc65)[C@H]4c4ccccc4)cccc3C2=O)C(=O)N1` (stereo partly specified): the IC50 in experiment [1] was more than 20 µM; in [17], 0.0486 µM; in [18], 0.0609 µM.

As for `O=C1CCC(N2Cc3c(CCCOCCOCCOCCNC(=O)[C@@H]4NC5(CCCCC5)[C@@]5(C(=O)Nc6cc(Cl)ccc65)[C@H]4c4cccc(Cl)c4F)cccc3C2=O)C(=O)N1` (stereo partly specified), the half-inhibitory concentration (IC50) amounted to 0.01 µM in [9] and 0.011 µM in experiment [10]. The outcome in [19] and in experiment [20] was Active.
